# In ChEMBL document CHEMBL5346889, “Discovery of 4-oxo-N-phenyl-1,4-dihydroquinoline-3-carboxamide derivatives as novel anti-inflammatory agents for the treatment of acute lung injury and sepsis” (Eur J Med Chem, 2023):
# The source made the active and inactive calls. The calls are words filed in the database; no cut-off is given here.
# Columns and labels:
# J774.A1 [1] = experiment: Antiinflammatory activity in LPS-induced mouse J774.A1 cells assessed as inhibition of LPS-induced TNF-alpha release at 10 uM preincubated for 30 mins followed by LPS stimulation for 24 hrs by ELISA method; assay type: functional; conditions: time 24.5 hrs
# How it was run: (§1)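 J774A.1 macrophages pretreated 30 min at 10 μM, then challenged with LPS 0.5 μg/mL for 24 h at 37 °C, 5% CO2. Medium IL-6 and TNF-α measured by ELISA, normalized to total lysate protein.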
# J774.A1 [2] = experiment: Antiinflammatory activity in LPS-induced mouse J774.A1 cells assessed as inhibition of LPS-induced IL-6 release at 10 uM preincubated for 30 mins followed by LPS stimulation for 24 hrs by ELISA method; assay type: functional; conditions: time 24.5 hrs; how it was run: as §1
# Mus musculus [3] = experiment: Antiinflammatory activity in LPS-induced C57/BL6 mouse acute lung injury model assessed as decrease in TNF-alpha level in serum at 20 mg/kg via oral gavage preincubated for 30 mins followed by LPS stimulation for 6 hrs by ELISA; conditions: time 6.5 hrs
# Mus musculus [4] = experiment: Antiinflammatory activity in LPS-induced C57/BL6 mouse acute lung injury model assessed as decrease in TNF-alpha expression level at 20 mg/kg via oral gavage preincubated for 30 mins followed by LPS stimulation for 6 hrs by RT-qPCR method; assay type: functional, organism-based; conditions: time 6.5 hrs
# How it was run: (§2)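 Male C57BL/6 mice, six weeks old, n = 8 per group. Dosed 20 mg/kg orally 30 min before intratracheal LPS 5 mg/kg; dexamethasone 20 mg/kg as comparator. Lung tissue collected 6 h after LPS. RNA extracted with TRIzol; IL-6 and TNF-α transcripts by RT-qPCR, normalized to β-actin; n = 5 mice per group, mean ± SEM.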
# Mus musculus [5] = experiment: Antiinflammatory activity in LPS-induced C57/BL6 mouse acute lung injury model assessed as decrease in IL-6 level in BALF at 20 mg/kg via oral gavage preincubated for 30 mins followed by LPS stimulation for 6 hrs by ELISA; conditions: time 6.5 hrs
# Mus musculus [6] = experiment: Protection against LPS-induced C57/BL6 mouse acute lung injury model assessed as reduction in protein concentration in BALF at 20 mg/kg via oral gavage preincubated for 30 mins followed by LPS stimulation for 6 hrs; assay type: functional, organism-based; conditions: time 6.5 hrs
# How it was run: (§3)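 Mice dosed 20 mg/kg by gavage (dexamethasone 20 mg/kg comparator), intratracheal LPS 5 mg/kg 30 min later, killed at 6 h. Right upper lobe fixed in paraformaldehyde, H&E; lung wet/dry ratio; BALF protein, total cells and neutrophils counted; n = 5 mice per group, mean ± SEM.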
# Mus musculus [7] = experiment: Protection against LPS-induced C57/BL6 mouse acute lung injury model assessed as reduction in number of neutrophils in BALF at 20 mg/kg via oral gavage preincubated for 30 mins followed by LPS stimulation for 6 hrs; assay type: functional, organism-based; conditions: time 6.5 hrs; how it was run: as §3
# Mus musculus [8] = experiment: Protection against LPS-induced C57/BL6 mouse acute lung injury model assessed as reduction in number of total cells in BALF at 20 mg/kg via oral gavage preincubated for 30 mins followed by LPS stimulation for 6 hrs; assay type: functional, organism-based; conditions: time 6.5 hrs; how it was run: as §3
# Mus musculus [9] = experiment: Protection against LPS-induced C57/BL6 mouse acute lung injury model assessed as reduction in lung wet/dry ratio at 20 mg/kg via oral gavage preincubated for 30 mins followed by LPS stimulation for 6 hrs; assay type: functional, organism-based; conditions: time 6.5 hrs; how it was run: as §3
# Mus musculus [10] = experiment: Protection against LPS-induced C57/BL6 mouse acute lung injury model assessed as improvement in alveolar wall thickening at 20 mg/kg via oral gavage preincubated for 30 mins followed by LPS stimulation for 6 hrs; assay type: functional, organism-based; conditions: time 6.5 hrs; how it was run: as §3
# Mus musculus [11] = experiment: Antiinflammatory activity in LPS-induced C57/BL6 mouse acute lung injury model assessed as reduction in macrophage infiltration at 20 mg/kg via oral gavage preincubated for 30 mins followed by LPS stimulation for 6 hrs by immunohistochemical staining based analysis; assay type: functional, organism-based; conditions: time 6.5 hrs
# How it was run: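 Same ALI model: 20 mg/kg oral, intratracheal LPS 5 mg/kg 30 min later, lungs at 6 h. Paraffin sections given citrate (pH 6.5) antigen retrieval, 3% H2O2 and 5% BSA block, anti-F4/80 12 h at 4 °C, HRP secondary, DAB and hematoxylin; F4/80 positivity quantified; n = 5 per group.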
# Mus musculus [12] = experiment: Antiinflammatory activity in LPS-induced C57/BL6 mouse acute lung injury model assessed as decrease in IL-6 expression level at 20 mg/kg via oral gavage preincubated for 30 mins followed by LPS stimulation for 6 hrs by RT-qPCR method; assay type: functional, organism-based; conditions: time 6.5 hrs; how it was run: as §2
# Mus musculus [13] = experiment: Antiinflammatory activity in LPS-induced C57/BL6 mouse acute lung injury model assessed as decrease in TNF-alpha level in BALF at 20 mg/kg via oral gavage preincubated for 30 mins followed by LPS stimulation for 6 hrs by ELISA; conditions: time 6.5 hrs
# Mus musculus [14] = experiment: Protection against LPS-induced C57/BL6 mouse acute lung injury model assessed as improvement in structural distruption of lung tissue at 20 mg/kg via oral gavage preincubated for 30 mins followed by LPS stimulation for 6 hrs; assay type: functional, organism-based; conditions: time 6.5 hrs; how it was run: as §3
# Mus musculus [15] = experiment: Antiinflammatory activity in LPS-induced C57/BL6 mouse acute lung injury model assessed as decrease in IL-6 level in serum at 20 mg/kg via oral gavage preincubated for 30 mins followed by LPS stimulation for 6 hrs by ELISA; conditions: time 6.5 hrs
# J774.A1 [16] = experiment: Antiinflammatory activity in LPS-induced mouse J774.A1 cells assessed as inhibition of LPS-induced TNF-alpha release preincubated for 30 mins followed by LPS stimulation for 24 hrs by ELISA method; assay type: functional, cell-based
# How it was run: (§4)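 Dose-response in J774A.1 cells: 30 min pretreatment at 10, 5, 2.5 or 1.25 μM, then LPS 0.5 μg/mL for 24 h. IL-6 and TNF-α by ELISA, normalized to lysate protein; IC50 from the dose-response; 3 independent experiments, mean ± SEM.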
# J774.A1 [17] = experiment: Cytotoxicity against mouse J774.A1 cells assessed as reduction in cell viability at 10 uM incubated for 24 hrs by MTT assay; assay type: functional, cell-based
# How it was run: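 J774A.1 macrophages exposed to 10 μM for 24 h; MTT at 5 mg/mL added for 4 h; absorbance read at 490 nm; viability expressed as percent of DMSO control.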
# J774.A1 [18] = experiment: Antiinflammatory activity in LPS-induced mouse J774.A1 cells assessed as inhibition of LPS-induced IL-6 release preincubated for 30 mins followed by LPS stimulation for 24 hrs by ELISA method; assay type: functional, cell-based; how it was run: as §4
Structure (SMILES),inhibition (J774.A1 [1]),inhibition at 10 µM (J774.A1 [2]),inhibition at 10 µM (J774.A1 [1]),also measured
COc1cc2ncnc(Oc3cccc(NC(=O)c4cn(-c5ccc(Br)cc5)c5ccccc5c4=O)c3)c2cc1OC,inactive,20.4%,,
COc1cc2nccc(Oc3cccc(NC(=O)c4cn(-c5ccc(OC(F)(F)F)cc5)c5ccccc5c4=O)c3)c2cc1OC,,66.4%,33.3%,
COc1cc2nccc(Oc3ccc(NC(=O)c4cn(-c5ccc(Br)cc5F)c5ccccc5c4=O)cc3)c2cc1OC,inactive,26.7%,,
COc1cc2ncnc(Oc3ccc(NC(=O)c4cn(-c5ccc(Br)cc5F)c5ccccc5c4=O)cc3)c2cc1OC,inactive,13.3%,,
COc1cc2ncnc(Oc3cccc(NC(=O)c4cn(-c5ccc(OC(F)(F)F)cc5)c5ccccc5c4=O)c3)c2cc1OC,,10.4%,7.66%,
COc1cc2nccc(Oc3cccc(NC(=O)c4cn(-c5ccc(F)c(Cl)c5)c5ccccc5c4=O)c3)c2cc1OC,,49.7%,32.6%,
COc1cc2nccc(Oc3cccc(NC(=O)c4cn(-c5ccc(Br)cc5)c5ccccc5c4=O)c3)c2cc1OC,inactive,37.1%,,
COc1cc2nccc(Oc3ccc(NC(=O)c4cn(-c5ccc(Cl)cc5)c5ccccc5c4=O)cc3)c2cc1OC,,32%,63.5%,
COc1cc2ncnc(Oc3ccc(NC(=O)c4cn(-c5ccc(Cl)cc5)c5ccccc5c4=O)cc3)c2cc1OC,inactive,30.5%,,
COc1cc2nccc(Oc3cccc(NC(=O)c4cn(-c5ccccc5)c5ccccc5c4=O)c3)c2cc1OC,inactive,44.8%,,
COc1cc2ncnc(Oc3ccc(NC(=O)c4cn(-c5ccccc5)c5ccccc5c4=O)cc3)c2cc1OC,,38.1%,30.5%,
COc1cc2nccc(Oc3cccc(NC(=O)c4cn(-c5ccc(F)cc5)c5ccccc5c4=O)c3)c2cc1OC,inactive,51.3%,,
COc1cc2ncnc(Oc3cccc(NC(=O)c4cn(-c5ccc(Cl)cc5)c5ccccc5c4=O)c3)c2cc1OC,inactive,32.3%,,
COc1cc2ncnc(Oc3ccc(NC(=O)c4cn(-c5ccc(F)c(Cl)c5)c5ccccc5c4=O)cc3)c2cc1OC,,39.6%,48%,
COc1cc2ncnc(Oc3cccc(NC(=O)c4cn(-c5ccccc5)c5ccccc5c4=O)c3)c2cc1OC,inactive,42.4%,,
COc1cc2ncnc(Oc3cccc(NC(=O)c4cn(-c5ccc(F)c(Cl)c5)c5ccccc5c4=O)c3)c2cc1OC,,33.9%,36%,
COc1cc2nccc(Oc3ccc(NC(=O)c4cn(-c5ccc(Br)cc5)c5ccccc5c4=O)cc3)c2cc1OC,,41.7%,71.7%,
COc1cc2nccc(Oc3cccc(NC(=O)c4cn(-c5ccc(Br)cc5F)c5ccccc5c4=O)c3)c2cc1OC,inactive,52.9%,,
COc1cc2ncnc(Oc3cccc(NC(=O)c4cn(-c5ccc(Br)cc5F)c5ccccc5c4=O)c3)c2cc1OC,inactive,,,inhibition (J774.A1 [2]): inactive
C[C@@H]1C[C@H]2[C@@H]3CCC4=CC(=O)C=C[C@]4(C)[C@@]3(F)[C@@H](O)C[C@]2(C)[C@@]1(O)C(=O)CO,,,,Activity (Mus musculus [3]): Active; Activity (Mus musculus [4]): Active; Activity (Mus musculus [5]): Active; Activity (Mus musculus [6]): Active; Activity (Mus musculus [7]): Active; Activity (Mus musculus [8]): Active; Activity (Mus musculus [9]): Active; Activity (Mus musculus [10]): Active; Activity (Mus musculus [11]): Active; Activity (Mus musculus [12]): Active; Activity (Mus musculus [13]): Active; Activity (Mus musculus [14]): Active; Activity (Mus musculus [15]): Active
COc1cc2ncnc(Oc3ccc(NC(=O)c4cn(-c5ccc(Br)cc5)c5ccccc5c4=O)cc3)c2cc1OC,,,22.4%,inhibition (J774.A1 [2]): inactive
COc1cc2nccc(Oc3ccc(NC(=O)c4cn(-c5ccc(OC(F)(F)F)cc5)c5ccccc5c4=O)cc3)c2cc1OC,,50.5%,67.6%,
COc1cc2ncnc(Oc3ccc(NC(=O)c4cn(-c5ccc(OC(F)(F)F)cc5)c5ccccc5c4=O)cc3)c2cc1OC,,35.9%,54.9%,
COc1cc2nccc(Oc3cccc(NC(=O)c4cn(-c5ccc(Cl)cc5)c5ccccc5c4=O)c3)c2cc1OC,inactive,60.2%,,
COc1cc2ncnc(Oc3cccc(NC(=O)c4cn(-c5ccc(F)cc5)c5ccccc5c4=O)c3)c2cc1OC,inactive,45.4%,,
COc1cc2nccc(Oc3ccc(NC(=O)c4cn(-c5ccc(F)cc5)c5ccccc5c4=O)cc3)c2cc1OC,,77.4%,83.1%,"IC50 (J774.A1 [16]): 3460 nM; inhibition (J774.A1 [16]; dose 1.25-10 µM, time 24.5 hrs): Dose-Dependent Effect; Activity (J774.A1 [17]): inactive; IC50 (J774.A1 [18]): 2330 nM; inhibition (J774.A1 [18]; dose 1.25-10 µM, time 24.5 hrs): Dose-Dependent Effect"
COc1cc2ncnc(Oc3ccc(NC(=O)c4cn(-c5ccc(F)cc5)c5ccccc5c4=O)cc3)c2cc1OC,,57%,48%,
COc1cc2nccc(Oc3ccc(NC(=O)c4cn(-c5ccc(F)c(Cl)c5)c5ccccc5c4=O)cc3)c2cc1OC,,62.2%,67.7%,
